{"data": "Results from different studies", "CREBBP bromodomain": "CREB-binding protein, bromodomain (CREBBP, Homo sapiens, UniProt Q92793)", "BRWD1 BD2": "Bromodomain and WD repeat-containing protein 1, BD2 (BRWD1, Homo sapiens, UniProt Q9NSI6)", "DYRK3": "Dual specificity tyrosine-phosphorylation-regulated kinase 3 (DYRK3, Homo sapiens, UniProt O43781)", "PTGS2": "Prostaglandin G/H synthase 2 (PTGS2, Homo sapiens, UniProt P35354)", "DYRK1B": "Dual specificity tyrosine-phosphorylation-regulated kinase 1B (DYRK1B, Homo sapiens, UniProt Q9Y463)", "note": "Protocols differ between the studies behind these lines."}
{"SMILES": "Cn1nnc2ccc(NC(=O)c3cccc(C(=O)O)c3)cc21", "target": "CREBBP bromodomain", "assay": "thermal stability, DSF", "setting": "100 µM", "quantity": "ΔTm", "value": "2 °C"}
{"SMILES": "C[S+]([O-])c1ccc(-c2nc(-c3ccncc3)c(-c3ccc(F)cc3)[nH]2)cc1 (stereo not shown)", "target": "BRWD1 BD2", "assay": "thermal stability, DSF", "setting": "10 µM", "quantity": "ΔTm", "value": "1.32 °C"}
{"SMILES": "O=C(O)c1ccc2c(c1)nc(Nc1ccccc1)c1ccncc12", "target": "DYRK3", "assay": "enzyme activity, inhibitor, radiometric", "setting": "1 µM", "quantity": "remaining activity", "value": "7%"}
{"SMILES": "Cc1ccc(NC(=O)c2ccc(C)c(C(F)(F)F)c2)cc1C#Cc1nn(C2CCC(O)CC2)c2ncnc(N)c12 (stereo not shown)", "target": "Rho-associated protein kinase 2 (Rock2, Rattus norvegicus, UniProt Q62868)", "assay": "cell-free assay", "setting": "10 µM", "quantity": "remaining signal", "value": "85%"}
{"SMILES": "O=C(O)c1ccc2c(c1)nc(Nc1ccc(Cl)cc1)c1ncncc12", "target": "DYRK3", "assay": "enzyme activity, inhibitor, radiometric", "setting": "1 µM", "quantity": "remaining activity", "value": "9%"}
{"SMILES": "Cc1ccc(C(=O)Nc2ccc(CN3CCN(C)CC3)c(C(F)(F)F)c2)cc1C#Cc1cnc2cccnn12", "target": "Cyclin-dependent kinase-like 5 (CDKL5, Homo sapiens, UniProt O76039)", "assay": "enzyme activity", "setting": "23.5 nM", "quantity": "remaining activity", "value": "100%"}
{"SMILES": "COC(=O)c1ccc(O)cc1", "target": "PTGS2", "assay": "enzyme activity, inhibitor", "setting": "0.98 µg/mL", "quantity": "inhibition", "value": "0%"}
{"SMILES": "O=C(O)c1ccc2c(c1)nc(NCCc1ccccc1)c1ncncc12", "target": "DYRK1B", "assay": "enzyme activity, inhibitor, radiometric", "setting": "1 µM", "quantity": "remaining activity", "value": "123%"}
{"SMILES": "Cc1cc2c(cc1N1C(=O)c3cccc4c(Cl)ccc(c34)C1=O)n(C)c(=O)n2C", "target": "Bromodomain testis-specific protein, BD2 (BRDT, Homo sapiens, UniProt Q58F21)", "assay": "thermal stability, DSF", "setting": "10 µM", "quantity": "ΔTm", "value": "-1 °C"}
{"SMILES": "C=C[C@@]1(C)C=C2CC[C@@H]3[C@](C)(CCC[C@@]3(C)C(=O)O)[C@H]2CC1", "target": "PTGS2", "assay": "enzyme activity, inhibitor", "setting": "15.63 µg/mL", "quantity": "inhibition", "value": "85.3%"}
{"SMILES": "NS(=O)(=O)c1ccc(Nc2nc(-c3ccc(F)cc3)c3ccccc3n2)cc1", "target": "BRWD1 BD2", "assay": "binding, competition with immobilised ligand", "setting": "1 µM", "quantity": "remaining binding", "value": "88%"}
{"SMILES": "CCOc1ccc2cc(-c3nn(CC4CCN(C)CC4)c4ncnc(N)c34)ccc2c1", "target": "Calmodulin-domain protein kinase 1 (CDPK1, Toxoplasma gondii, UniProt Q9BJF5)", "assay": "thermal stability, DSF", "setting": "20 µM", "quantity": "ΔTm", "value": "12.3 °C"}
{"SMILES": "Cc1cc2c(NC(=O)c3cccc(C(=O)O)c3)cccc2nn1", "target": "CREBBP bromodomain", "assay": "thermal stability, DSF", "setting": "100 µM", "quantity": "ΔTm", "value": "4 °C"}
{"SMILES": "O=C(O)c1ccc2c(c1)nc(Nc1ccc3ccccc3c1)c1ccncc12", "target": "DYRK1B", "assay": "enzyme activity, inhibitor, radiometric", "setting": "1 µM", "quantity": "remaining activity", "value": "84%"}
{"SMILES": "NS(=O)(=O)c1ccc(CNc2nc(Nc3cccc(NC(=O)N4CCCC4)c3)ncc2Br)cc1", "target": "NUAK family SNF1-like kinase 1 (NUAK1, Homo sapiens, UniProt O60285)", "assay": "enzyme activity, inhibitor, radiometric", "setting": "1 µM", "quantity": "remaining activity", "value": "11%"}
{"SMILES": "Oc1ccc(-c2nc(-c3ccncc3)c(-c3ccc(F)cc3)[nH]2)cc1", "target": "Bromodomain testis-specific protein, BD1 (BRDT, Homo sapiens, UniProt Q58F21)", "assay": "thermal stability, DSF", "setting": "10 µM", "quantity": "ΔTm", "value": "-0.47 °C"}
{"SMILES": "O=C(O)c1ccc2c(c1)nc(NCCc1cccc(F)c1)c1ccncc12", "target": "DYRK1B", "assay": "enzyme activity, inhibitor, radiometric", "setting": "1 µM", "quantity": "remaining activity", "value": "106%"}
{"SMILES": "Cc1cnc(Nc2ccc(OCCN3CCCC3)cc2)nc1Nc1cccc(S(=O)(=O)NC(C)(C)C)c1", "target": "Transcription intermediary factor 1-beta (TRIM28, Homo sapiens, UniProt Q13263)", "assay": "thermal stability, DSF", "setting": "10 µM", "quantity": "ΔTm", "value": "0.08 °C"}
{"SMILES": "O=C(O)c1ccc(O)cc1", "target": "PTGS2", "assay": "enzyme activity, inhibitor", "setting": "1.95 µg/mL", "quantity": "inhibition", "value": "41.7%"}
{"SMILES": "CCN1CCN(Cc2ccc(NC(=O)c3ccc(C)c(Oc4ccnc5[nH]ccc45)c3)cc2C(F)(F)F)CC1", "target": "Microtubule-associated serine/threonine-protein kinase 3 (MAST3, Homo sapiens, UniProt O60307)", "assay": "target engagement in cells, inhibitor, chemoproteomics", "test system": "Huh-7", "setting": "1 µM", "quantity": "inhibition", "value": "-11.3%"}
{"SMILES": "Nc1ncnc2occ(-c3ccc(NC(=O)Nc4cc(C(F)(F)F)ccc4F)cc3)c12", "target": "Mitogen-activated protein kinase kinase kinase 15 (MAP3K15, Homo sapiens, UniProt Q6ZN16)", "assay": "cell-free assay, inhibitor", "setting": "20 µM", "quantity": "remaining signal", "value": "39%"}
{"SMILES": "CN(C)C1CCN(CC#Cc2nn(C3CCCC3)c3nc(NCc4ccccc4)ncc23)C1 (stereo not shown)", "target": "Serine/threonine-protein kinase PAK 1 (PAK1, Homo sapiens, UniProt Q13153)", "assay": "enzyme activity, inhibitor, FRET", "setting": "0.1 µM", "quantity": "inhibition", "value": "2%"}
{"SMILES": "O=C(O)c1ccc2c(c1)nc(Nc1ccc(F)c(Cl)c1)c1ccncc12", "target": "DYRK1B", "assay": "enzyme activity, inhibitor, radiometric", "setting": "1 µM", "quantity": "remaining activity", "value": "22%"}
{"SMILES": "O=c1cc(-c2ccc(O)cc2)oc2cc(O)cc(O)c12", "target": "PTGS2", "assay": "enzyme activity, inhibitor", "setting": "31.25 µg/mL", "quantity": "inhibition", "value": "100%"}
{"SMILES": "N#Cc1cccc(Nc2nc3cc(C(=O)O)ccc3c3cnccc23)c1", "target": "DYRK3", "assay": "enzyme activity, inhibitor, radiometric", "setting": "1 µM", "quantity": "remaining activity", "value": "0%"}
{"SMILES": "COc1ccc(-c2cc(=O)c3c(O)cc(O[C@@H]4O[C@H](CO)[C@@H](O)[C@H](O)[C@H]4O)cc3o2)cc1O", "target": "PTGS2", "assay": "enzyme activity, inhibitor", "setting": "0.98 µg/mL", "quantity": "inhibition", "value": "72.2%"}
{"SMILES": "N#Cc1cccc(Nc2nc3cc(C(=O)O)ccc3c3cncnc23)c1", "target": "DYRK1B", "assay": "enzyme activity, inhibitor, radiometric", "setting": "1 µM", "quantity": "remaining activity", "value": "87%"}
{"SMILES": "N=C(N)NCCC[C@H](NC(=O)[C@H](CC(=O)O)NC(=O)[C@H](Cc1c[nH]c2ccccc12)NC(=O)[C@H](CCCNC(=N)N)NC(=O)[C@@H](N)Cc1ccccc1)C(=O)N[C@@H](Cc1ccccc1)C(=O)NCC(=O)O", "target": "Melanocyte-stimulating hormone receptor (Mc1r, Mus musculus, UniProt Q01727)", "assay": "cAMP, agonist", "test system": "HEK293", "quantity": "Emax", "value": "30%"}
